Shown are actives, neighbours in structure and some others; about 3.1% of the full set was active somewhere.
OX1R antag-1: human HCRTR1 antagonism; inhibition, % at 5 µM; O43613; CHO/OX1R cells, Fluo-8 calcium fluorescence, orexin A; actives 0.43% (n = 330,000);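 active = inhibition above its plate's threshold, mean inhibition of all tested compounds on the plate plus 3 SD, cut at about 37% in these data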;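 note: 0% = orexin A challenge wells and 100% = SB-334867-A antagonist wells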
Target sequence (O43613 whole entry, looked up): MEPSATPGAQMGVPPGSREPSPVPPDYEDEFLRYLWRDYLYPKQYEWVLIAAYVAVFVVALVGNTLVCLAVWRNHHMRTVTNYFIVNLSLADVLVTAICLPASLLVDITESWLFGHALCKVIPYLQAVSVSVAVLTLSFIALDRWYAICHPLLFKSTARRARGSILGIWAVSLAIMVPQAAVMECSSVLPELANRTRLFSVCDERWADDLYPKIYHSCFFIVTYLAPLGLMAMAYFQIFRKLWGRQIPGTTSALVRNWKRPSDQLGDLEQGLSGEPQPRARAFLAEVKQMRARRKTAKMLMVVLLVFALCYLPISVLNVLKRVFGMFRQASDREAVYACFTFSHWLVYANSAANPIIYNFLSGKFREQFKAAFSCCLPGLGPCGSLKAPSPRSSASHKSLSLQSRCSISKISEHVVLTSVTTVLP
CHO parental Ca: signal in parental CHO cells, OX1R antagonist counter-screen | actives 0.63% (n = 330,000) | inhibition, % at 5.6 µM | AID 463079 | parental CHO-K1, ATP-induced calcium, Fluo-8 fluorescence;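 active = inhibition above that plate's mean sample inhibition plus 3 SD, cut at about 26% in these data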;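 note: 0% = ATP-challenged DMSO wells and 100% = DMSO wells without ATP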
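Test system: untransfected parental CHO cell line. Compound: one dose, 5.6 µM nominal. Detection: intracellular calcium via Fluo-8 no-wash fluorescent dye. Measure: % inhibition. Benchmarks: ATP-challenged DMSO wells low, unchallenged DMSO wells high.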
GPR7 antagonist: human neuropeptides B/W receptor 1 antagonism | AID 1861 | inhibition, % at 4.4 µM | P48145 | GPR7-expressing cells, fluorescence antagonist assay | actives 1.1% (n = 290,000); in the data active = inhibition above about 16%, passing the limit was not always enough;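 note: cells stimulated with the agonist NPW; 0% = agonist with vehicle and 100% = vehicle without agonist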
OX1R antag-2: blocks the human orexin 1 receptor; O43613; inhibition, % at 6.6 µM; AID 485270; OX1R-expressing cells, FRET antagonist read-out; actives 1.8% (n = 330,000); in the data active = inhibition mostly above about 38%, no sharp cut-off; inactive = mostly below about 40%;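 note: 0% = agonist challenge alone and 100% = reference antagonist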
GalR3 antagonist: human GalR3 antagonism | inhibition, % at 3 µM | O60755 | actives 0.44% (n = 360,000) | AID 651719 | HEK293 GalR3-CNG cAMP membrane potential fluorescence; galR3 body fused to GalR1 C-terminus;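 active = inhibition above the screen-wide average plus 3 SD, cut at about 13% in these data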;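 note: forskolin and galanin both at EC90 stimulate the cells; cAMP rise reported by CNG channel membrane potential dye signal; 0% = forskolin plus galanin with DMSO and 100% = forskolin alone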
OX1R HTRF confirm: confirmation of human orexin 1 receptor antagonists, HTRF format; shares compounds with OX1R antag-2; inhibition, % at 6.6 µM; OX1R-expressing cells, HTRF antagonist assay; actives 49% (n = 1,800); AID 492964; in the data active = inhibition above about 55%;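 note: CHO cells expressing OX1R stimulated with orexin A at about EC80; 0% = agonist challenge alone and 100% = reference antagonist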
CHO-K1 HTRF cnt: signal in parental CHO-K1 cells, OX1R antagonist counter-screen. shares compounds with OX1R antag-2. HTRF counterscreen. inhibition, % at 6.6 µM. actives 48% (n = 1,800); in the data active = inhibition above about 17%;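 note: 0% = agonist challenge with vehicle and 100% = vehicle alone without agonist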
Numbers without * were called inactive; nt = not tested or not shown; + = active, no number.

SMILES | OX1R antag-1 | CHO parental Ca | GPR7 antagonist | OX1R antag-2 | GalR3 antagonist | OX1R HTRF confirm | CHO-K1 HTRF cnt
COc1ccc(S(=O)(=O)Nc2c(O)ccc3ccccc23)cc1OC | 4 | -6 | nt | 77* | -3 | 72* | 7
COC(=O)C1CCN(S(=O)(=O)CCNC(=O)c2ccc(F)cc2)CC1 | -24 | -8 | nt | 2 | -3 | nt | nt
COc1cccc(Nc2ncnc3c2cnn3-c2cccc(C)c2)c1 | 8 | -10 | 3 | 92* | -3 | 46 | 0
Nc1c(N=Nc2ccccc2F)c(=O)[nH]n1-c1ccccc1 | 22 | -9 | 14 | 86* | -1 | 67* | 12
Cc1cc(C)nc(NC(=O)c2cc([N+](=O)[O-])cc([N+](=O)[O-])c2)n1 | -4 | -4 | -5 | 111* | -3 | 44 | 68*
O=C(Nc1cccc(S(=O)(=O)N2CCCCC2)c1)C1CCC1 | -24 | -13 | nt | 6 | -4 | nt | nt
CCOC(=O)c1ccc(Nc2cc(C)nc(-c3ccccc3)n2)cc1 | 26 | 8 | 6 | 83* | -9 | 29 | 15
O=C(COC(=O)[C@H](Cc1ccccc1)NC(=O)c1ccco1)Nc1ccccc1 | -22 | -9 | nt | 3 | 5 | nt | nt
O=Cc1cc([B-](F)(F)F)cs1 | nt | nt | nt | nt | -3 | nt | nt
COC(=O)C1=C(C)N(Cc2ccccc2C(F)(F)F)C(=NCc2ccc3c(c2)OCO3)NC1c1cccc(F)c1 (configuration not stated) | nt | nt | nt | nt | -10 | nt | nt
COC(=O)/C=c1/s/c(=C(/C#N)C(=O)N2CCOCC2)n(-c2ccccc2)c1=O | -2 | -7 | -11 | 118* | -5 | 38 | 49*
COc1ccc(NC(=O)c2nc(C)n(-c3ccc([N+](=O)[O-])cc3)n2)cc1 | -11 | -11 | -9 | 107* | 0 | 25 | 33*
COC(=O)c1cc(C)nc2c1C(=O)C(=O)C=C2N1CCOCC1 | -12 | -8 | -25 | 99* | -14 | 79* | 114*
Cc1cccc2c1N(CCOc1ccccc1Cl)C(=O)C2=O | -5 | -16 | 14 | 22 | -6 | nt | nt
Cc1ccc(S(=O)(=O)NCC(=O)OCC(=O)N(CCC#N)c2ccccc2)cc1 | -16 | -14 | nt | 13 | 1 | nt | nt
COc1ccc(NC(=S)N=Nc2c(O)[nH]c3ccccc23)cc1 | 3 | -12 | -16 | 34 | -1 | nt | nt
O=C1c2cccc3cccc(c23)C(=O)N1/N=C/c1ccc(O)cc1O | -7 | -1 | -3 | 99* | 1 | 41 | 64*
CCc1cc[n+](-c2nc([O-])sc2C=O)cc1 | -10 | -10 | 4 | 149* | 1 | 47 | 62*
Cc1ccc2oc(C(=O)NCc3ccc4c(c3)OCO4)c(C)c2c1 | -14 | -5 | -5 | 59 | -2 | nt | nt
C=CCn1cc(/C=C/c2cc[n+](C)cc2)c2ccccc21 | 8 | 0 | -16 | 87* | -10 | 33 | 33*
COCCN(C(=O)CSc1nc2ccc(OC)cc2[nH]1)c1c(N)n(Cc2ccccc2)c(=O)[nH]c1=O | -15 | -7 | nt | 90* | -4 | 17 | -4
CNc1ccc(C(=O)c2ccccc2C(=O)O)cc1[N+](=O)[O-] | -21 | 1 | -1 | 80* | -7 | 25 | 36*
Cc1ccc(-c2nn3c(C)nnc3c3ccccc23)cc1S(=O)(=O)NCCO | -26 | -23 | 2 | 36 | -4 | nt | nt
C=CCNC(=S)N/N=C(\C)c1cccnc1 | -20 | -2 | -16 | 104* | -1 | 13 | 2
COc1cc(CNc2cccc3c2S(=O)(=O)N([C@H](C)c2ccccc2)C[C@@H](COCc2ccccc2)O3)cc(OC)c1OC | nt | nt | nt | nt | -4 | nt | nt
SMILES | OX1R antag-1 | CHO parental Ca | GPR7 antagonist | OX1R antag-2 | GalR3 antagonist | OX1R HTRF confirm | CHO-K1 HTRF cnt
COc1ccc(Nc2ncnc3c2oc2ccccc23)cc1 | -8 | -9 | -7 | 83* | 1 | 62* | 11
O=C(CCNC(=O)c1ccc([N+](=O)[O-])cc1)N/N=C/c1ccc(F)cc1 | -27 | 7 | -13 | 78* | -6 | 24 | 27*
Cc1cc([N+](=O)[O-])cc2c1NC(=O)C2(O)N1CCOCC1 (configuration not stated) | -14 | -5 | -4 | 41 | 2 | nt | nt
O=C(CN1C(=O)S/C(=C/c2ccc(N3CCOCC3)cc2)C1=O)N1CCOCC1 | 6 | -3 | -11 | 85* | -1 | 41 | 47*
Cc1cc(C)nc(NC(=O)c2ccc([N+](=O)[O-])o2)n1 | 7 | -6 | -2 | 78* | -3 | 36 | 80*
CCCCN1C(=O)/C(=C/C=C2\SCCN2C)SC1=S | nt | nt | 1 | nt | 2 | nt | nt
Nc1ccc2c(c1)C(=O)C(=O)c1ccccc1-2 | -1 | -17 | -11 | + | 1 | 83* | 41*
CCOc1ccc(OCC(=O)c2c(O)c3ccccc3oc2=O)cc1 | -8 | 5 | 6 | 79* | -1 | 16 | -11
COc1cc(Cl)cc(CN2CCC(CCC(=O)NC3CC3)CC2)c1OC | -17 | -16 | -18 | 11 | -12 | nt | nt
COc1cccc(/C=C2/SC(=S)N(CC(=O)NNC(=O)c3ccccc3OC)C2=O)c1 | -7 | -6 | -2 | 86* | -6 | 96* | 3
COc1cccc(/C=C/c2ccc3cccc(O)c3n2)c1OC | -14 | 15 | 2 | 9 | -9 | nt | nt
CN(Cc1cn(Cc2cccc(Cl)c2)nn1)C1CN(Cc2cn(Cc3cccc(Cl)c3)nn2)S(=O)(=O)C1 (configuration not stated) | nt | nt | nt | nt | 0 | nt | nt
Cc1ccccc1Cn1c(C)c(C(=O)NCC(C)C)sc1=O | nt | nt | nt | nt | -2 | nt | nt
COc1cc(C=CC(=O)c2cc(OC)c(OC)c(OC)c2)cc(OC)c1OC | nt | nt | nt | nt | -3 | nt | nt
OCC(Cc1ccccc1)Nc1c2ccccc2nc2ccccc12 (configuration not stated) | 22 | -20 | -8 | 88* | -3 | 72* | 17*
Nc1cc2cccnc2cc1Cl | nt | nt | nt | nt | -4 | nt | nt
O=S(=O)(NCc1ccccn1)c1cccc2nsnc12 | -4 | -10 | -13 | 85* | 3 | 31 | 43*
O=C(COc1ccc(C(=S)N2CCCC2)cc1)Nc1ccccc1C(F)(F)F | 19 | -14 | -11 | 83* | -2 | 72* | 16
O=C1N=C(N2C=CC(=C3C=CNC=C3)C=C2)/C(=C/N=NC(=O)c2ccccc2O)S1 | -11 | -12 | 2 | 108* | 4 | 68* | 109*
NS(=O)(=O)c1ccc(O)c(NC(=O)c2ccc([N+](=O)[O-])o2)c1 | -12 | -8 | -13 | 125* | -3 | 48 | 61*
Cc1ccc(C)c(NC(=O)c2cc([N+](=O)[O-])cc([N+](=O)[O-])c2)c1 | -17 | -8 | -15 | 80* | -7 | 38 | 41*
Cc1cccn2c(=O)c3cc(C(=O)NC4CCCC4)n(C)c3nc12 | -28 | -22 | 1 | 23 | 1 | nt | nt

Screening data from PubChem BioAssay.
